Source: ChEMBL document CHEMBL4190234, “Design, synthesis and anticancer activity of new monastrol analogues bearing 1,3,4-oxadiazole moiety” (Eur J Med Chem, 2017)

Assays:
Type in all cases: functional
[1] = tested on: KM12; experiment: Growth inhibition of human KM12 cells at 10 uM incubated for 48 hrs by sulforhodamine B assay relative to control; settings: KM12, 48 h, read-out: GI
Outline: (§1)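 Single-dose screen at 10 μM final: cells in RPMI 1640, 5% FBS, 2 mM L-glutamine, plated 5,000–40,000/well, preincubated 24 h at 37°C, 5% CO2; drug 48 h; adherent cells fixed with 10% TCA, suspension cells with 16% TCA; SRB stain, absorbance 515 nm; percentage growth versus untreated control, with time-zero plates.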

[2] = tested on: PC-3; experiment: Growth inhibition of human PC3 cells at 10 uM incubated for 48 hrs by sulforhodamine B assay relative to control; settings: PC-3, 48 h, read-out: GI; outline: as §1
[3] = tested on: Malme-3M; experiment: Growth inhibition of human MALME-3M cells at 10 uM incubated for 48 hrs by sulforhodamine B assay relative to control; settings: read-out: GI; outline: as §1
[4] = tested on: EKVX; experiment: Growth inhibition of human EKVX cells at 10 uM incubated for 48 hrs by sulforhodamine B assay relative to control; settings: read-out: GI; outline: as §1
[5] = tested on: SK-OV-3; experiment: Growth inhibition of human SKOV3 cells at 10 uM incubated for 48 hrs by sulforhodamine B assay relative to control; settings: SK-OV-3, 48 h, read-out: GI
Outline: (§2)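 NCI single-dose screen: cells grown in RPMI 1640 with 5% FBS and 2 mM L-glutamine, plated at 5,000–40,000 cells/well and preincubated 24 h at 37 °C, 5% CO2. Compounds taken from DMSO stock and tested at final 10 µM for 48 h. Cells fixed with TCA, stained with 0.4% SRB, absorbance read at 515 nm. Percentage growth calculated against untreated controls; controls held DMSO at the same dilution.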

[6] = tested on: M14; experiment: Growth inhibition of human M14 cells at 10 uM incubated for 48 hrs by sulforhodamine B assay relative to control; settings: M14, 48 h, read-out: GI; outline: as §1
[7] = tested on: UACC-62; experiment: Growth inhibition of human UACC62 cells at 10 uM incubated for 48 hrs by sulforhodamine B assay relative to control; settings: UACC-62, 48 h, read-out: GI; outline: as §2
[8] = tested on: OVCAR-5; experiment: Growth inhibition of human OVCAR5 cells at 10 uM incubated for 48 hrs by sulforhodamine B assay relative to control; settings: OVCAR-5, 48 h, read-out: GI; outline: as §1
[9] = tested on: HOP-62; experiment: Growth inhibition of human HOP62 cells at 10 uM incubated for 48 hrs by sulforhodamine B assay relative to control; settings: HOP-62, 48 h, read-out: GI; outline: as §1
[10] = tested on: SNB-19; experiment: Growth inhibition of human SNB19 cells at 10 uM incubated for 48 hrs by sulforhodamine B assay relative to control; settings: SNB-19, 48 h, read-out: GI; outline: as §2
[11] = tested on: RXF 393; experiment: Growth inhibition of human RXF393 cells at 10 uM incubated for 48 hrs by sulforhodamine B assay relative to control; settings: RXF 393, 48 h, read-out: GI; outline: as §1
[12] = tested on: Hs-578T; experiment: Growth inhibition of human Hs 578T cells at 10 uM incubated for 48 hrs by sulforhodamine B assay relative to control; settings: read-out: GI; outline: as §1
[13] = tested on: U-251; experiment: Growth inhibition of human U251 cells at 10 uM incubated for 48 hrs by sulforhodamine B assay relative to control; settings: U-251, 48 h, read-out: GI; outline: as §2
[14] = tested on: ACHN; experiment: Growth inhibition of human ACHN cells at 10 uM incubated for 48 hrs by sulforhodamine B assay relative to control; settings: read-out: GI; outline: as §1
[15] = tested on: SK-MEL-5; experiment: Growth inhibition of human SK-MEL-5 cells at 10 uM incubated for 48 hrs by sulforhodamine B assay relative to control; settings: SK-MEL-5, 48 h, read-out: GI; outline: as §2
[16] = tested on: COLO 205; experiment: Growth inhibition of human COLO205 cells at 10 uM incubated for 48 hrs by sulforhodamine B assay relative to control; settings: COLO 205, 48 h, read-out: GI; outline: as §1
[17] = tested on: NCI-H460; experiment: Growth inhibition of human NCI-H460 cells at 10 uM incubated for 48 hrs by sulforhodamine B assay relative to control; settings: NCI-H460, 48 h, read-out: GI; outline: as §1
[18] = tested on: CAKI-1; experiment: Growth inhibition of human Caki1 cells at 10 uM incubated for 48 hrs by sulforhodamine B assay relative to control; settings: CAKI-1, 48 h, read-out: GI; outline: as §1
[19] = tested on: NCI-H23; experiment: Growth inhibition of human NCI-H23 cells at 10 uM incubated for 48 hrs by sulforhodamine B assay relative to control; settings: NCI-H23, 48 h, read-out: GI; outline: as §1
[20] = tested on: SW-620; experiment: Growth inhibition of human SW620 cells at 10 uM incubated for 48 hrs by sulforhodamine B assay relative to control; settings: SW-620, 48 h, read-out: GI; outline: as §2
[21] = tested on: HT-29; experiment: Growth inhibition of human HT-29 cells at 10 uM incubated for 48 hrs by sulforhodamine B assay relative to control; settings: HT-29, 48 h, read-out: GI; outline: as §1
[22] = tested on: HCT-116; experiment: Growth inhibition of human HCT116 cells at 10 uM incubated for 48 hrs by sulforhodamine B assay relative to control; settings: HCT-116, 48 h, read-out: GI; outline: as §1
[23] = tested on: SN12C; experiment: Growth inhibition of human SN12C cells at 10 uM incubated for 48 hrs by sulforhodamine B assay relative to control; settings: read-out: GI; outline: as §2
[24] = tested on: NCI-H522; experiment: Growth inhibition of human NCI-H522 cells at 10 uM incubated for 48 hrs by sulforhodamine B assay relative to control; settings: NCI-H522, 48 h, read-out: GI; outline: as §1
[25] = tested on: SK-MEL-28; experiment: Growth inhibition of human SK-MEL-28 cells at 10 uM incubated for 48 hrs by sulforhodamine B assay relative to control; settings: SK-MEL-28, 48 h, read-out: GI; outline: as §2
[26] = tested on: A549; experiment: Growth inhibition of human A549/ATCC cells at 10 uM incubated for 48 hrs by sulforhodamine B assay relative to control; settings: A549, 48 h, read-out: GI; outline: as §1
[27] = tested on: NCI/ADR-RES; experiment: Growth inhibition of human NCI/ADR-RES cells at 10 uM incubated for 48 hrs by sulforhodamine B assay relative to control; settings: read-out: GI; outline: as §1
[28] = tested on: RPMI-8226; experiment: Growth inhibition of human RPMI8226 cells at 10 uM incubated for 48 hrs by sulforhodamine B assay relative to control; settings: RPMI-8226, 48 h, read-out: GI; outline: as §1
[29] = tested on: TK-10; experiment: Growth inhibition of human TK10 cells at 10 uM incubated for 48 hrs by sulforhodamine B assay relative to control; settings: TK-10, 48 h, read-out: GI; outline: as §2
[30] = tested on: UACC-257; experiment: Growth inhibition of human UACC257 cells at 10 uM incubated for 48 hrs by sulforhodamine B assay relative to control; settings: UACC-257, 48 h, read-out: GI; outline: as §2

SMILES | inhibition of growth at 10 µM [1] | inhibition of growth at 10 µM [2] | inhibition of growth at 10 µM [3] | inhibition of growth at 10 µM [4] | inhibition of growth at 10 µM [5] | inhibition of growth at 10 µM [6] | inhibition of growth at 10 µM [7] | inhibition of growth at 10 µM [8] | inhibition of growth at 10 µM [9] | inhibition of growth at 10 µM [10] | inhibition of growth at 10 µM [11] | inhibition of growth at 10 µM [12] | inhibition of growth at 10 µM [13] | inhibition of growth at 10 µM [14] | inhibition of growth at 10 µM [15] | inhibition of growth at 10 µM [16] | inhibition of growth at 10 µM [17] | inhibition of growth at 10 µM [18] | inhibition of growth at 10 µM [19] | inhibition of growth at 10 µM [20] | further results
CCOC(=O)C1=C(C)NC(SCc2nnc(-c3ccc(Cl)cc3)o2)=NC1c1ccc(Br)cc1 (stereo not given) | 24% | 51.2% | 16.9% | 28.7% | 18% | 26% | 44.7% | < 10% | 13.1% | 28% | 25% | 12.9% | 34.3% | 30.3% | 48.6% | 22.4% | 19.6% | 32.8% | 24.3% | < 10% | inhibition of growth at 10 µM [21]: 21.3%; inhibition of growth at 10 µM [22]: 51.4%; inhibition of growth at 10 µM [23]: < 10%; inhibition of growth at 10 µM [24]: 32.4%; inhibition of growth at 10 µM [25]: 18.7%; inhibition of growth at 10 µM [26]: 37.6%; inhibition of growth at 10 µM [27]: 32.5%; inhibition of growth at 10 µM [28]: 61.6%; inhibition of growth at 10 µM [29]: 20.1%; inhibition of growth at 10 µM [30]: 27%
CCOC(=O)C1=C(C)NC(SCc2nnc(-c3ccc(Cl)cc3)o2)=NC1c1ccccc1 (stereo not given) | 10.3% | 42.2% | < 10% | 14.8% | 25.6% | 19.5% | 34.9% | < 10% | 27.8% | 11.7% | < 10% | < 10% | 21.2% | < 10% | < 10% | 10.4% | < 10% | 22.3% | < 10% | < 10% | inhibition of growth at 10 µM [21]: 22.3%; inhibition of growth at 10 µM [22]: 36.8%; inhibition of growth at 10 µM [23]: 14.8%; inhibition of growth at 10 µM [24]: 54.1%; inhibition of growth at 10 µM [25]: < 10%; inhibition of growth at 10 µM [26]: 29%; inhibition of growth at 10 µM [27]: < 10%; inhibition of growth at 10 µM [28]: 27.3%; inhibition of growth at 10 µM [29]: 30.8%; inhibition of growth at 10 µM [30]: 25.9%
CCOC(=O)C1=C(C)NC(SCc2nnc(-c3ccc(Cl)cc3)o2)=NC1c1cccc(Cl)c1 (stereo not given) | 16% | 39.2% | < 10% | < 10% | 29.9% | 26.2% | 26.6% | 10.5% | 25.1% | 10.4% | < 10% | < 10% | < 10% | < 10% | < 10% | 29.6% | < 10% | 35.1% | < 10% | < 10% | inhibition of growth at 10 µM [21]: 46.4%; inhibition of growth at 10 µM [22]: 56.5%; inhibition of growth at 10 µM [23]: < 10%; inhibition of growth at 10 µM [24]: 74.6%; inhibition of growth at 10 µM [25]: < 10%; inhibition of growth at 10 µM [26]: 29.5%; inhibition of growth at 10 µM [27]: 21.3%; inhibition of growth at 10 µM [28]: 46.4%; inhibition of growth at 10 µM [29]: 30.3%; inhibition of growth at 10 µM [30]: 22.2%
